One assay addresses Coagulation factor X (Homo sapiens, UniProt P00742). As to the kind of experiment: Compound was evaluated for the inhibition of human Coagulation factor Xa.
Assay [1] has as its target T1, Prothrombin (Homo sapiens, UniProt P00734). The assay can be described thus: Inhibition of human thrombin. The method, boiled down: (§1)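 Preincubated with compound 30 min, then Pefachrome TH at 50 μM final. p-Nitroanilide release followed at 405 nm for 5 min. IC50 from initial velocities; apparent Ki via Cheng-Prusoff, assuming competitive inhibition.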
Another assay concerns the target T2, Serine protease 1 (Bos taurus, UniProt P00760).
T2 sequence (P00760 whole entry): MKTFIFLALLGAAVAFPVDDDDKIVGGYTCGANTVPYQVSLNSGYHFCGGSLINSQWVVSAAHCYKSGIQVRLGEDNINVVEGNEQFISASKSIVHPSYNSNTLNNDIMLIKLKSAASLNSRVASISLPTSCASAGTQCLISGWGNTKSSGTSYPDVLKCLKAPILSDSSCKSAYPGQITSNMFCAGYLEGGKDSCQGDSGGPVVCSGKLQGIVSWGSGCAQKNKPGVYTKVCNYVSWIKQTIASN
As to the kind of experiment: Inhibitory activity against bovine pancreatic trypsin. The procedure, abridged:
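Bovine trypsin at 1 nM final, with buffer 0.05 M Tris, 0.15 M NaCl, 0.1% PEG-8000, 0.02 M CaCl2, pH 7.5, room temperature. 30 min compound preincubation, then S-2765 at 250 μM final. 405 nm read continuously for 5 min. IC50 from initial rates; apparent Ki by Cheng-Prusoff, assuming competitive kinetics.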

In assay [2] the target is T3, Vitamin K-dependent protein C (Homo sapiens, UniProt P04070). The assay can be described thus: Compound was evaluated for the inhibition of activated protein C (aPC). The method, boiled down: (§2)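 Human aPC, final enzyme 1 nM, in 0.05 M Tris, 0.15 M NaCl, 0.1% PEG-8000, 0.02 M CaCl2, pH 7.5. Compound preincubated with enzyme 30 min at room temperature. S-2366 at 500 μM final started the reaction. p-Nitroanilide release read continuously at 405 nm for 5 min, under 10% substrate consumed. IC50 from initial velocities; apparent Ki by Cheng-Prusoff, competitive mechanism assumed.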

The target in the next assay is Plasminogen (Homo sapiens, UniProt P00747). As to the kind of experiment: Compound was evaluated for the inhibition of plasmin. The method, boiled down: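 Compound preincubated 30 min, then S-2366 at 300 μM final. Continuous 405 nm read over 5 min. Initial velocities gave IC50; apparent Ki from Cheng-Prusoff, assuming competitive mechanism.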
Assay [3] concerns the target Tissue-type plasminogen activator (Homo sapiens, UniProt P00750). As to the kind of experiment: Compound was evaluated for the inhibition of Tissue type plasminogen activator (tissue plasminogen activator). The method, boiled down:
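tPA, final enzyme 1 nM, in 0.05 M Tris, 0.15 M NaCl, 0.1% (w/v) BSA, pH 7.5. Preincubated 30 min with compound at room temperature, then Pefachrome-tPA at 500 μM final added. Release of p-nitroanilide monitored at 405 nm for 5 min. IC50 taken from initial rates; apparent Ki via Cheng-Prusoff, assuming competitive inhibition.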

For assay [4], the target named is T1, Prothrombin. The assay can be described thus: Compound was evaluated for the inhibition of thrombin. The procedure, abridged: as §1
Assay [5] deals with T3, Vitamin K-dependent protein C. The assay can be described thus: Compound was evaluated for the inhibition of Activated protein C (aPC). The method, boiled down:
as §2

Results on 22 compounds are retold here after ChEMBL document CHEMBL1132151, “Design and structure-activity relationships of potent and selective inhibitors of blood coagulation factor Xa” (J Med Chem, 1999).

By Ki is commonly meant the dissociation constant of the complex between target and ligand, obtained from inhibition or displacement.

Chain of Tissue-type plasminogen activator (P00750 whole entry): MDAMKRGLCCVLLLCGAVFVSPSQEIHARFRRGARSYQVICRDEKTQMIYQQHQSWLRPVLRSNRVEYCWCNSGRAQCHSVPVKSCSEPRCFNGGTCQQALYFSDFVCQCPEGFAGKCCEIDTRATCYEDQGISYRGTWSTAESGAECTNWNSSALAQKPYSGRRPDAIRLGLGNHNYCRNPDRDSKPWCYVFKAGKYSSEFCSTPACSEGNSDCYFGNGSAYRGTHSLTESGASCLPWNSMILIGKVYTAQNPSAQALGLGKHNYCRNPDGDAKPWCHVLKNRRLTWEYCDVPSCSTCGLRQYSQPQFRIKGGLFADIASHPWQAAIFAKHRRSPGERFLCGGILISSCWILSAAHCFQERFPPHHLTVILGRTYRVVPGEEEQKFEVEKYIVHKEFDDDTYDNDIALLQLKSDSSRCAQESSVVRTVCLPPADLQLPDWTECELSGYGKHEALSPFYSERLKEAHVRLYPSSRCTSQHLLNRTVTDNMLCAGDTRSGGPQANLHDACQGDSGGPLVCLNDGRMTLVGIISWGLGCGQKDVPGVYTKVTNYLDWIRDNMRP
Chain of Plasminogen (P00747 97-580 limits assumed): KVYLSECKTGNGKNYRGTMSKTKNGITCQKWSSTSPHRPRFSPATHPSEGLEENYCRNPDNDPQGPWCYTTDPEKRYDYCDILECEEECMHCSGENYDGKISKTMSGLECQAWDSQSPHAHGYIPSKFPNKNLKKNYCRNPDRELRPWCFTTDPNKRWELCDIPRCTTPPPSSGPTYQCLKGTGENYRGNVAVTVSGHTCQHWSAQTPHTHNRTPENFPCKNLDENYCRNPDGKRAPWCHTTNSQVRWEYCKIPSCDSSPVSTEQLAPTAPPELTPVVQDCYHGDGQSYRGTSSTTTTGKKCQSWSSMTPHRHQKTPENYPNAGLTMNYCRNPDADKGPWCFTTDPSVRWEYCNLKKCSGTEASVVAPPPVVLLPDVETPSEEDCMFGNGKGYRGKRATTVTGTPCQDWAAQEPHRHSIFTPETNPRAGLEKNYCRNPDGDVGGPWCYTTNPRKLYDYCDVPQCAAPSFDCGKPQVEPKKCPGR
Chain of Plasminogen (P00747 581-810 limits assumed): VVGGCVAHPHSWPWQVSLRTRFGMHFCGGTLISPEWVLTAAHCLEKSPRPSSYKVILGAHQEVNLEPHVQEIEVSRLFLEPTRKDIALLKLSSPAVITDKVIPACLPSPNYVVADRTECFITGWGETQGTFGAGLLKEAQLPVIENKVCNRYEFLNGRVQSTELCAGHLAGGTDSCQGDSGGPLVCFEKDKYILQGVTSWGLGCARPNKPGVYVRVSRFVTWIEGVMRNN
Chain of Coagulation factor X (P00742 41-179 limits assumed): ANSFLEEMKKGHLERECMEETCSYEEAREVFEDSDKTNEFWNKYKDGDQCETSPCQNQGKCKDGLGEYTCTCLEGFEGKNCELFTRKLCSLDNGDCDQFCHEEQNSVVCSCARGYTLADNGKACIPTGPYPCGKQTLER
Chain of Coagulation factor X (P00742 235-488 limits assumed): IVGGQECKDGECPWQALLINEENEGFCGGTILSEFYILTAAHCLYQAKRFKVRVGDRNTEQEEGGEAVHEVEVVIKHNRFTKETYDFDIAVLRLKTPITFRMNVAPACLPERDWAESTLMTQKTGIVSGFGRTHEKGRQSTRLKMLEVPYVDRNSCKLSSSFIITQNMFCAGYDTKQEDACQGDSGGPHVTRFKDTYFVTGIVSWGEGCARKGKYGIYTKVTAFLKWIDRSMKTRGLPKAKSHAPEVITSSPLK
T3 sequence (P04070 43-197 limits assumed): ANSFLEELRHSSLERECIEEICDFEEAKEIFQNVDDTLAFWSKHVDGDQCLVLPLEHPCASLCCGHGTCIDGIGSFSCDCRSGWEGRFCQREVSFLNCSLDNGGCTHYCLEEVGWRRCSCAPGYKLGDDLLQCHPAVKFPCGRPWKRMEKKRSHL
T3 sequence (P04070 212-461 limits assumed): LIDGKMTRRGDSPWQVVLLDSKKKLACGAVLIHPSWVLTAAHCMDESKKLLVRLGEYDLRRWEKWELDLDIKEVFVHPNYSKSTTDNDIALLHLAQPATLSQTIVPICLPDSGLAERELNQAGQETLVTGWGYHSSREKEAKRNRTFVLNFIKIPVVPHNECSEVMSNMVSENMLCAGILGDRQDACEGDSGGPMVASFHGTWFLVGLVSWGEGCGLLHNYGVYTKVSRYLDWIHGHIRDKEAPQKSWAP

Take `COc1ccc2ccc(S(=O)(=O)N(CC(=O)O)[C@H]3CCN(Cc4cccc(C(=N)N)c4)C3=O)cc2c1`: the inhibition constant Ki on Coagulation factor X was 0.12 µM; on Prothrombin [1] it was more than 4 µM; at Serine protease 1 it was more than 2.9 µM.
For `N=C(N)c1cccc(CN2CC[C@H](NS(=O)(=O)c3ccc(Cc4ccccc4)cc3)C2=O)c1`, the Ki at Coagulation factor X is 1.1 µM; at Prothrombin [1] it was more than 4 µM; at Serine protease 1 it was more than 2.9 µM.
With `N=C(N)c1cccc(CNC(=O)CNS(=O)(=O)c2ccc3ccccc3c2)c1`, the Ki at Coagulation factor X was 0.34 µM; on Prothrombin [1] it was 0.63 µM; on Serine protease 1 it was 0.08 µM.
Regarding `CCOc1ccc2ccc(S(=O)(=O)N[C@H]3CCN(Cc4cccc(C(=N)N)c4)C3=O)cc2c1`, the Ki on Coagulation factor X was 0.28 µM; at Prothrombin [1], 1.9 µM; on Serine protease 1, more than 2.9 µM.
For `N=C(N)c1cccc(CN2CC[C@H](NS(=O)(=O)c3ccc4cc(Cl)ccc4c3)C2=O)c1`, in that order: 0.07 µM, 1.5 µM and more than 2.9 µM.
In the case of `COc1ccc2ccc(S(=O)(=O)N(Cc3ccccc3)[C@H]3CCN(Cc4cccc(C(=N)N)c4)C3=O)cc2c1`, the Ki turned out to be 0.041 µM on Coagulation factor X, 0.44 µM at Prothrombin [1] and 1.8 µM at Serine protease 1.
`COc1ccc2ccc(S(=O)(=O)N(C)[C@H]3CCN(Cc4csc(C(=N)N)c4)C3=O)cc2c1`: the Ki in assay [2] stood at 2.4 µM; at Plasminogen it was 4.4 µM; in assay [3] it was 8.6 µM; on Prothrombin [4] it was 1 µM; at Serine protease 1, 0.53 µM.
Take `N=C(N)c1cccc(CN2CCCC[C@H](NS(=O)(=O)c3ccc4ccccc4c3)C2=O)c1`: the Ki on Coagulation factor X was 7 µM; on Prothrombin [1], more than 4 µM; on Serine protease 1 it was more than 2.9 µM.
Consider `COc1ccc2ccc(S(=O)(=O)N[C@H]3CCN(Cc4cccc(C(=N)N)c4)C3=O)cc2c1`, for which the Ki was 1.2 µM in assay [2], 4.7 µM on Plasminogen and more than 10 µM in assay [3].
With `COc1ccc2ccc(S(=O)(=O)N[C@H]3CCN(Cc4csc(C(=N)N)c4)C3=O)cc2c1`, the Ki on Coagulation factor X was 0.011 µM; at Prothrombin [1], 1.3 µM; on Serine protease 1 it was 0.5 µM.
For `COc1ccc2ccc(S(=O)(=O)N[C@H]3CCN(Cc4ccnc(C(=N)N)c4)C3=O)cc2c1`, the Ki at Coagulation factor X was 0.11 µM; on Prothrombin [1] it was 2.04 µM; at Serine protease 1, 2.84 µM.
On to `COc1cccc(-c2ccc(S(=O)(=O)N[C@H]3CCN(Cc4cccc(C(=N)N)c4)C3=O)cc2)c1`, for which the Ki on Coagulation factor X is 0.1 µM; at Prothrombin [1], 2.5 µM; on Serine protease 1, more than 2.9 µM.
Regarding `N=C(N)c1cccc(CN2CC[C@H](NS(=O)(=O)c3ccc(Oc4ccccc4)cc3)C2=O)c1`, the Ki is 0.38 µM on Coagulation factor X, more than 4 µM at Prothrombin [1] and more than 2.9 µM at Serine protease 1.
Consider `N=C(N)c1cccc(CN2CC[C@H](NS(=O)(=O)c3cccc4ccccc34)C2=O)c1`, for which the Ki on Coagulation factor X was 0.75 µM; at Prothrombin [1], more than 4 µM; at Serine protease 1 it was more than 2.9 µM.
For `COc1ccc2ccc(S(=O)(=O)N(Cc3ccsc3)[C@H]3CCN(Cc4cccc(C(=N)N)c4)C3=O)cc2c1`, the inhibition constant Ki at Coagulation factor X was found to be 0.019 µM; on Prothrombin [1], 0.36 µM; at Serine protease 1, 1.08 µM.
For `N=C(N)c1cccc(Cn2cc(CCc3ccc4ccccc4c3)c3ccccc32)c1`, in that order: 0.9 µM, more than 4 µM and 2.9 µM.
The matching figures for `CCN([C@H]1CCN(Cc2cccc(C(=N)N)c2)C1=O)S(=O)(=O)c1ccc2ccc(OC)cc2c1`: 0.043 µM, 0.88 µM and 1.4 µM.
On to `COc1ccccc1-c1ccc(S(=O)(=O)N[C@H]2CCN(Cc3cccc(C(=N)N)c3)C2=O)cc1`, for which the Ki was 0.19 µM on Coagulation factor X, more than 4 µM at Prothrombin [1] and more than 2.9 µM at Serine protease 1.
For `N=C(N)c1cccc(CN2CC[C@H](NS(=O)(=O)c3ccc4ccccc4c3)C2=O)c1`, the Ki in assay [5] is 7 µM; at Plasminogen, 4.7 µM; in assay [3], more than 10 µM; at Prothrombin [1], more than 4 µM; at Serine protease 1, 2.9 µM.
Take `N=C(N)c1cccc(CN2CC[C@H](NS(=O)(=O)c3ccc4ccc(N)cc4c3)C2=O)c1`: the inhibition constant Ki was 0.12 µM on Coagulation factor X, 2.6 µM on Prothrombin [1] and 1.3 µM on Serine protease 1.
The matching figures for `N=C(N)c1cccc(CN2CC[C@H](NS(=O)(=O)c3ccc4ccc(Cl)cc4c3)C2=O)c1`: 0.078 µM, 1.2 µM and 2 µM.
For `COc1ccc2ccc(S(=O)(=O)N[C@H]3CCN(Cc4ccc(C(=N)N)cc4)C3=O)cc2c1`, in that order: 0.97 µM, more than 4 µM and 2.3 µM.
